Assay results taken from PubChem BioAssay.
Records with an inconclusive call do not appear.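 The calls were made as follows, unless noted: active = cell viability at or below a set limit in both duplicate runs, the limit being the all-compound median minus 4 SD (cut at about 23% in these data, passing the limit was not always enough); inconclusive = no clear call, values can overlap the other calls; inactive = the rest.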

Tests used:
[1] = S. cerevisiae growth inhibition in permissive medium (OD615), pilot counter-assay for S. cerevisiae lifespan shortening project, permissive growth control (AID 705;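 active = growth inhibition above 25% in both replicates, a cutoff set 3 SD above the mean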); conditions: OD615, 24 h, at 10 µM, stronger effect = higher value
Method in brief: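 Timing: 24 h exposure, 30 °C / Material: Saccharomyces cerevisiae strain carrying genetically modified DeaD replicative-lifespan system / Signal: OD at 615 nm / Compound: 10 µM single dose, 0.25% DMSO / Medium: SC raffinose/galactose permissive medium / Evaluation: reduction in yeast growth (OD615)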

[2] = S. cerevisiae growth inhibition in restrictive medium, OD615, pilot screen, restrictive growth control, yeast lifespan reduction project (AID 706;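 active = growth inhibition above a set limit, 3 SD over mean compound inhibition, in both replicates, cut at about 43% in these data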;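 also: modified DeaD lifespan yeast strain shifted to restrictive glucose medium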); conditions: OD615, 48 h, at 10 µM, stronger effect = higher value
Method in brief: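 System: Engineered S. cerevisiae DeaD strain | Detection: OD615 | Buffer or medium: CSMM-D glucose medium | Doses: 10 µM compound, 0.25% DMSO | Timing: 4 h pre-growth plus 48 h compound exposure, 30 °C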

[3] = doxorubicin toxicity protection in MRP-1 cells – H69AR cells, CellTiter-Glo, duplicate, MRP-1 activator project, pilot screen (AID 807;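 active = viability increase at or above a cutoff of the median across tested compounds plus 3 SD, cut at about 8.5% in these data, passing the limit was not always enough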;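 also: compound pretreatment 18-22 h then 72 h combined with doxorubicin; 0% = doxorubicin alone and 100% = vehicle without doxorubicin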); conditions: H69AR viability with doxorubicin, CellTiter-Glo luminescence; at 10 µM; stronger effect = higher value
[4] = viability of HCT116 without oncogenic beta-catenin – human colon tumor cells, pilot screen (AID 823); conditions: HCT116 beta-catenin knockout viability, CellTiter-Glo, 60 h; at 10 µM; stronger effect = lower value;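 also: 0% = wells killed by 20 µM Hyamine and 100% = untreated DMSO cell wells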
[5] = viability of PTEN-null HCT116 cells – cell-based, HCT116 clonal line, CellTiter-Glo, pilot screen (AID 824;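 active = viability at or below 27.92% in each of two runs, the all-compound median minus 4 SD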;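 also: 0% = 20 µM Hyamine control and 100% = vehicle cell control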); conditions: HCT116 PTEN-deleted viability, 60 h, at 10 µM, stronger effect = lower value
[6] = RAM pathway blockade in budding yeast – dse1pr::URA3 reporter, 5-FOA selection, pilot screen (AID 869;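 active = inhibition over a set limit, the all-compound mean plus 3 SD, in both replicate runs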;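 also: 0% = DMSO wells with no growth and 100% = 10 µM 1-NA-PP1 with full growth; RAM network block rescues cells from 5-FOA so hits raise OD615 growth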); conditions: S. cerevisiae dse1pr::URA3 5-FOA growth, OD615, 2 d; at 10 µM; stronger effect = higher value; strain carries analog-sensitive mutant Cbk1 kinase
[7] = RAM signaling pathway blockade in yeast – S. cerevisiae, Pdr1DBD-CYC8 efflux-inhibited sensitized strain, primary screen (AID 1298;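 active = RAM network inhibition above 8.4% in each of two replicates, 3 SD over the compound average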;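 also: 0% = DMSO untreated cells without growth and 100% = 10 µM 1-NA-PP1 full growth; higher means more yeast growth rescued from 5-FOA killing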); conditions: S. cerevisiae cbk1-as DSE1-URA3 strain, 5-FOA growth OD615, 2 d; at 50 µM; stronger effect = higher value

CCn1cc(Cl)c(C(=O)Nc2nc3ccccc3n2CCN2CCCCC2)n1
inactive: growth inhibition [1] -5% | growth inhibition [2] 13.4% | viability increase [3] -4.57% | viability [4] 88.8% | viability [5] 92.2% | inhibition [6] 0.905% | RAM network inhibition [7] 2.98%

Cc1ccc2cc(CCNS(=O)(=O)c3ccc(F)cc3)c(=O)[nH]c2c1
inactive: growth inhibition [1] -11.5% | growth inhibition [2] -8.69% | viability increase [3] -1.91% | viability [4] 93% | viability [5] 80.5% | inhibition [6] 1.72% | RAM network inhibition [7] 1.31%

CCOc1ccc(Br)cc1/C=N/O
inactive: growth inhibition [1] -17.4% | growth inhibition [2] -29.9% | viability increase [3] -1.73% | viability [4] 80.3% | viability [5] 87.1% | inhibition [6] 0.11% | RAM network inhibition [7] -0.16%

Cc1ccc(NC(=O)CSc2nnc(-c3ccncc3)n2N)cc1C
inactive: growth inhibition [1] -4.62% | growth inhibition [2] -3.02% | viability increase [3] -2.83% | viability [4] 97.8% | viability [5] 98.3% | inhibition [6] 1.71% | RAM network inhibition [7] 2.23%

CCOC(=O)C(C)n1cnc2c(nnn2-c2cccc(Cl)c2)c1=O (configuration not stated)
inactive: growth inhibition [1] -4.37% | growth inhibition [2] -3.95% | viability increase [3] 1.78% | viability [4] 102% | viability [5] 92.6% | inhibition [6] 2.58% | RAM network inhibition [7] 4.24%

O=C(COC(=O)c1ccc(Br)o1)Nc1nc2ccccc2s1
inactive: growth inhibition [1] -11.2% | growth inhibition [2] -4.01% | viability increase [3] -4.65% | viability [4] 90.5% | viability [5] 87.8% | inhibition [6] 0.75% | RAM network inhibition [7] 1.88%

CCCc1n[nH]c2c1C(=O)CC(C)(C)C2
inactive: growth inhibition [1] -9.08% | growth inhibition [2] -9.82% | viability increase [3] -1.76% | viability [4] 95.6% | viability [5] 102% | inhibition [6] 0.98% | RAM network inhibition [7] 2.76%

CCOC(=O)C1CCCN(c2c(NCCCN3CCCC(C)C3)c(=O)c2=O)C1 (configuration not stated)
inactive: growth inhibition [1] 3.9% | growth inhibition [2] 3.15% | viability increase [3] -0.04% | viability [4] 99.1% | viability [5] 94.4% | inhibition [6] 2.96% | RAM network inhibition [7] -0.87%

Cn1cccc1Cc1nnc(SCC(=O)NCc2ccccc2Cl)n1-c1ccc(F)cc1
inactive: growth inhibition [1] -7.31% | growth inhibition [2] 9.87% | viability increase [3] -5% | viability [4] 87% | viability [5] 86.5% | inhibition [6] 1.92% | RAM network inhibition [7] 8.74%

CCC(=O)Nc1c2c(nn1-c1ccc(OC)cc1)CS(=O)C2 (configuration not stated)
inactive: growth inhibition [1] -6.53% | growth inhibition [2] 5.54% | viability increase [3] 0.56% | viability [4] 102% | viability [5] 94.1% | inhibition [6] 1.37% | RAM network inhibition [7] 2.55%

O=C(CN1C(=O)c2ccccc2C1=O)Nc1cccc2cccnc12
inactive: growth inhibition [1] -14.6% | growth inhibition [2] -12.1% | viability increase [3] -1.1% | viability [4] 104% | viability [5] 106% | inhibition [6] 0.36% | RAM network inhibition [7] 5.82%

O=C1Nc2cc(Cl)cnc2N2CCCC12 (configuration not stated)
inactive: growth inhibition [1] -2.57% | growth inhibition [2] 8.33% | viability increase [3] -0.67% | viability [4] 97.7% | viability [5] 101% | inhibition [6] 0.905% | RAM network inhibition [7] 0%

C(#Cc1ccc(C#CCN2CCOCC2)cc1)CN1CCOCC1
inactive: growth inhibition [1] -17.1% | growth inhibition [2] -9.67% | viability increase [3] -0.83% | viability [4] 85.8% | viability [5] 87.2% | inhibition [6] 1.15% | RAM network inhibition [7] 3.18%

COc1ccc(Cl)cc1NC(=O)C1CSC(c2ccncc2)=N1 (configuration not stated)
inactive: growth inhibition [1] 1.68% | growth inhibition [2] -12.2% | viability increase [3] -8.24% | viability [4] 65.2% | viability [5] 61.5% | inhibition [6] 0.41% | RAM network inhibition [7] 5.11%

CCOC(=O)c1cc2c(=O)n3ccccc3nc2n(C(C)C)c1=NC(=O)c1ccncc1
inactive: growth inhibition [1] 6.47% | growth inhibition [2] 4.03% | viability increase [3] -1.27% | viability [4] 98.3% | viability [5] 94.7% | inhibition [6] -0.45% | RAM network inhibition [7] -0.58%

Cc1cc(C)nc(SCC(=O)NCc2ccco2)n1
inactive: growth inhibition [1] 3.65% | growth inhibition [2] 6.47% | viability increase [3] -5.58% | viability [4] 70.6% | viability [5] 78.4% | inhibition [6] -0.38% | RAM network inhibition [7] 2.1%

O=C(CCC(=O)OCCCC(F)(F)C(F)(F)F)Nc1ccccc1
inactive: growth inhibition [1] -3.25% | growth inhibition [2] 3.78% | viability increase [3] 1.41% | viability [4] 100% | viability [5] 104% | inhibition [6] 0.785% | RAM network inhibition [7] 3.34%

COc1cccc(NS(=O)(=O)c2nc3nc(C)cc(C)n3n2)c1
inactive: growth inhibition [1] -10.2% | growth inhibition [2] -2.87% | viability increase [3] -1.57% | viability [4] 108% | viability [5] 98.9% | inhibition [6] 2.01% | RAM network inhibition [7] -1%

CCOC(=O)N1CCc2c(sc(NC(C)=O)c2C(N)=O)C1
inactive: growth inhibition [1] -5.06% | growth inhibition [2] -16.1% | viability increase [3] -1.9% | viability [4] 103% | viability [5] 99.3% | inhibition [6] 1.6% | RAM network inhibition [7] 0.58%

CC(=O)NC(CCS(C)(=O)=O)C(=O)Nc1ccc(Oc2ccccc2)cc1 (configuration not stated)
inactive: growth inhibition [1] -7.71% | growth inhibition [2] -16.7% | viability increase [3] -0.67% | viability [4] 101% | viability [5] 93.5% | inhibition [6] 1.69% | RAM network inhibition [7] 5.21%

O=C(CCNS(=O)(=O)c1cccc2nonc12)NCCc1ccc(Cl)cc1
inactive: growth inhibition [1] -2.56% | growth inhibition [2] -9.13% | viability increase [3] 5.07% | viability [4] 90% | viability [5] 101% | inhibition [6] -0.08% | RAM network inhibition [7] 3%

O=c1oc2ccccc2n1Cc1ccccc1Cl
inactive: growth inhibition [1] -1.38% | growth inhibition [2] 8.91% | viability increase [3] -0.37% | viability [4] 97.1% | viability [5] 99.5% | inhibition [6] 1.56% | RAM network inhibition [7] 0.31%

CC1(C)Cc2c(C#N)c(N3CCCC3)nc(-c3ccco3)c2CO1
inactive: growth inhibition [1] -9.34% | growth inhibition [2] -8.21% | viability increase [3] -5.07% | viability [4] 90.3% | viability [5] 85.7% | inhibition [6] 1.39% | RAM network inhibition [7] -1.01%

CCOC(=O)C1CCN(C(=O)CN(c2cccc(OC)c2)S(=O)(=O)c2ccccc2)CC1
inactive: growth inhibition [1] -4.73% | growth inhibition [2] -0.62% | viability increase [3] -3.2% | viability [4] 92.9% | viability [5] 87.2% | inhibition [6] -0.74% | RAM network inhibition [7] 1.79%

CCOC(=O)C1=C(C)N(C)C(C)=C(C(=O)OCC)C1c1ccccn1
inactive: growth inhibition [1] -13.2% | growth inhibition [2] -14.6% | viability increase [3] -0.35% | viability [4] 96.2% | viability [5] 91.6% | inhibition [6] 1.98% | RAM network inhibition [7] 0.62%

CCN(CCCNC(=O)CN1C(=O)COc2ccccc21)c1ccccc1
inactive: growth inhibition [1] 0.42% | growth inhibition [2] -11.2% | viability increase [3] 1.23% | viability [4] 95.9% | viability [5] 88.3% | inhibition [6] 1.61% | RAM network inhibition [7] 3.49%

Cn1c(NC(=O)c2ccccc2C(F)(F)F)cc(=O)n(C)c1=O
inactive: growth inhibition [1] -16.9% | growth inhibition [2] -8.93% | viability increase [3] -2.06% | viability [4] 95.3% | viability [5] 90.7% | inhibition [6] 0.785% | RAM network inhibition [7] -1.32%

CCOC(=O)N1CCN(c2ncnc3nc[nH]c23)CC1
inactive: growth inhibition [1] -8.7% | growth inhibition [2] -10.1% | viability increase [3] -1.85% | viability [4] 109% | viability [5] 106% | inhibition [6] 0.595% | RAM network inhibition [7] 4.23%

O=S(=O)(c1ccc(Br)cc1)N1CCN(c2cc(-c3ccccc3)nc3ncnn23)CC1
inactive: growth inhibition [1] -4.71% | growth inhibition [2] -15.6% | viability increase [3] -5.82% | viability [4] 61.9% | viability [5] 71.9% | inhibition [6] 2.37% | RAM network inhibition [7] 2.33%

COc1ccc(N2CSC3=C(C#N)C(c4cc(OC)ccc4OC)CC(=O)N3C2)c(OC)c1 (configuration not stated)
inactive: growth inhibition [1] -1.38% | growth inhibition [2] 21.7% | viability increase [3] -6.09% | viability [4] 80.5% | viability [5] 82.6% | inhibition [6] 0.54% | RAM network inhibition [7] 2.28%

O=C(CCCn1c(=O)oc2ccccc21)N1CCc2ccccc2C1
inactive: growth inhibition [1] -8.29% | growth inhibition [2] -14.1% | viability increase [3] -4.06% | viability [4] 94.3% | viability [5] 95.2% | inhibition [6] 1.48% | RAM network inhibition [7] 4.82%

CCc1cc(=O)oc2cc(OCC(=O)N(CC)CC)c(Cl)cc12
inactive: growth inhibition [1] 6.47% | growth inhibition [2] -5.33% | viability increase [3] 1.34% | viability [4] 109% | viability [5] 104% | inhibition [6] -0.545% | RAM network inhibition [7] 3.66%

COc1ccc(C(=O)Oc2ccc3c(c2)OCO3)cc1OC
inactive: growth inhibition [1] -6.54% | growth inhibition [2] -4.45% | viability increase [3] -0.06% | viability [4] 85.9% | viability [5] 100% | inhibition [6] 1.68% | RAM network inhibition [7] 3.32%

O=C(O)Cn1ncc2c1-c1ccoc1CC2
inactive: growth inhibition [1] -0.31% | growth inhibition [2] 2.4% | viability increase [3] -0.14% | viability [4] 106% | viability [5] 96.6% | inhibition [6] 2.17% | RAM network inhibition [7] 0.47%

CC1CCN(C(=O)CN2C(=O)C(=O)c3ccccc32)CC1
inactive: growth inhibition [1] 3.92% | growth inhibition [2] -0.215% | viability increase [3] -5.16% | viability [4] 100% | viability [5] 97.1% | inhibition [6] 1.33% | RAM network inhibition [7] 3.27%

Cn1c(=O)oc2cc(S(=O)(=O)N3CCCC(C(=O)NCCN4CCOCC4)C3)ccc21 (configuration not stated)
inactive: growth inhibition [1] -1% | growth inhibition [2] 10.4% | viability increase [3] -0.15% | viability [4] 103% | viability [5] 108% | inhibition [6] 0.68% | RAM network inhibition [7] 4.15%
